# In the library only some 1.9% were active in any assay of this set; here they are far more common.
# FAS-TE inh = FAS thioesterase domain inhibitors, primary screen, biochemical, fluorescence intensity, uHTS. Fatty acid synthase (Homo sapiens), P49327. recombinant FAS-TE, OMFH fluorogenic substrate, fluorescence endpoint. inhibition, % at 15 µM. 360,000 tested, 0.67% active. AID 602261, 2012;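 active = compounds whose normalised, plate-corrected inhibition of enzyme fluorescence in the single-dose primary screen is 50% or more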
# STEP block = STEP phosphatase inhibitors, primary screen, biochemical, fluorescence intensity, uHTS; Tyrosine-protein phosphatase non-receptor type 5 (Homo sapiens), P54829; recombinant STEP, OMFP fluorogenic substrate; inhibition, % at 20 µM; 360,000 tested, 0.25% active; AID 588621, 2011;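 active = inhibition at 20 µM, scaled per plate between control wells, above about 37%, limit read from the data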
# Target sequence (P54829 whole entry, looked up): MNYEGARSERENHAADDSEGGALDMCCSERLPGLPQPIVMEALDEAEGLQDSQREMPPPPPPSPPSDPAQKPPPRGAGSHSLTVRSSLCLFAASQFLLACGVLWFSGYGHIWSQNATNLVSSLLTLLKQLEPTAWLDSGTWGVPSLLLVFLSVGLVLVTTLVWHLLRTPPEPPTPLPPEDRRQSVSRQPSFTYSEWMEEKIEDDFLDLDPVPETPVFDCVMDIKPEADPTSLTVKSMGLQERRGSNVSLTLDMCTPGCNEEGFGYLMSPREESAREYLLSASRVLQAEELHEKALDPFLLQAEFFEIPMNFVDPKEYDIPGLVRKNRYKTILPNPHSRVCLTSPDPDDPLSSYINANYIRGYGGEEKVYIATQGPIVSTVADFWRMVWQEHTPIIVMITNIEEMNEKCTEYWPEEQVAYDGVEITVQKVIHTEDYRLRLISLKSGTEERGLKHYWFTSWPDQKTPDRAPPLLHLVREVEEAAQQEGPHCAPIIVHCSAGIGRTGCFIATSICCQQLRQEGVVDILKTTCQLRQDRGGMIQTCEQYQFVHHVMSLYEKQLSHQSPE
#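 medium = Bis-Tris buffer pH 6.0, 2.5 mM DTT, 0.005% Tween 20 | test system = STEP (striatal-enriched tyrosine phosphatase) enzyme, cell-free | measure = normalized % inhibition | compound dosing = 20 µM, 1% DMSO | also added = 25 µM OMFP | schedule = reaction 20 min, ambient temperature | measured by = fluorescence read at 480 nm ex / 540 nm em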
# LMPTP inh = LMPTP phosphatase inhibitors, primary screen, biochemical, fluorescence intensity, uHTS; 360,000 tested, 0.22% active; inhibition, % at 20 µM; recombinant LMPTP-A, OMFP fluorogenic substrate;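 active = compounds that cut the enzyme signal by at least half of the control window in the single-dose screen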
#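 Material: LMPTP-A; amount: 0.625 nM enzyme; doses: single 20 µM dose; times: reaction 50 min, room temperature, dark; technique: fluorescence intensity of OMFP turnover product; benchmarks: no-enzyme and uninhibited controls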
# SUMO1-SIM PPI = modulators of SUMO1 protein-protein interactions, primary screen, biochemical, uHTS. Small ubiquitin-related modifier 1 (Homo sapiens), P63165. SUMO1 binding to a labelled peptide, TR-FRET, 1 h. inhibition, % at 20 µM. 360,000 tested, 0.33% active; in the data active = inhibition above about 37%
# Scp1 inh = Scp-1 phosphatase inhibitors, primary screen, biochemical, colorimetric, uHTS; Carboxy-terminal domain RNA polymerase II polypeptide A small phosphatase 1 (Homo …; Recombinant Scp1, phosphopeptide, malachite green phosphate absorbance; inhibition, % at 20 µM; 340,000 tested, 0.88% active; AID 493091, 2011;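 active = inhibition above about 50% at 20 µM, limit read from the data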
#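 Test system: SCP-1 phosphatase catalytic domain, residues 76-261 | Compound dosing: One concentration, 20 µM, with 1.0% DMSO | Schedule: 45 min room-temperature reaction, 5 min colour, 30 min stabiliser | Detection: Absorbance at 630 nm | Read-out basis: % inhibition of SCP-1 phosphate liberation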
# Numbers stand for hits; 0 = inactive; - = no result given.
SMILES,FAS-TE inh,STEP block,LMPTP inh,SUMO1-SIM PPI,Scp1 inh
O=C(COC(=O)c1c[nH]c(=O)[nH]c1=O)Nc1cccc([N+](=O)[O-])c1,0,0,0,0,0
O=C(NCc1ccccc1)C(C1CC1)n1c(=O)c(-c2cc3ccccc3[nH]2)nc2ccccc21 (configuration not stated),-,-,0,0,-
COc1cccc(CNc2nc(NCC3CC3)nc3ccsc23)c1OC,0,0,60,0,-
O=C(c1ccc2nc(-c3ccco3)c(-c3ccco3)nc2c1)N1CCN(c2ncccn2)CC1,0,0,0,0,95
Cc1cc(C(=O)CN2C(=O)C(=O)N(C3CCCC3)C2=O)c(C)n1CCc1ccc(F)cc1,0,0,0,0,0
Nc1nn2cc(-c3ccc(Br)cc3)nc2c2ccccc12,0,0,0,64.6,0
CCc1nnc(/N=C/c2c(O)n(-c3ccc(Cl)cn3)c(=O)c3ccccc23)s1,0,0,0,0,0
CCn1c(=O)c2ccccc2n(Cc2cccc([N+](=O)[O-])c2)c1=O,0,0,0,0,0
O=C(Nc1ccc2nc(-c3ccco3)c(-c3ccco3)nc2c1)N1CCN(c2ccccn2)CC1,0,0,87,46,92
CCC(C)(C)NC(=O)CN(CC1CCCO1)C(=O)CCC(=O)Nc1nccs1 (configuration not stated),0,0,0,47,0
Cn1cc(P(=S)(N2CCOCC2)N2CCOCC2)cc1P(=O)(N1CCOCC1)N1CCOCC1,0,0,0,0,0
CN(C)S(=O)(=O)c1cccc(C(=O)OCC(=O)NC2CCCc3ccccc32)c1 (configuration not stated),0,0,0,0,0
CC(NCC(=O)NC(=O)NCCC1=CCCCC1)c1ccc(S(N)(=O)=O)cc1 (configuration not stated),0,0,0,0,0
COc1ccc(C(C(=O)Nc2ccc(F)cc2)N2CCN(C(=O)c3ccco3)CC2)cc1 (configuration not stated),-,-,0,0,-
O=C(O)CC(C(=O)O)N1C(=O)/C(=C/c2ccc(-c3nc4ccccc4s3)o2)SC1=S (configuration not stated),0,63,0,87,80
O=C(Nc1c(-c2ccccc2)[nH][nH]c1=O)c1ccco1,0,0,0,0,-
O=C(O)c1cc(-c2ccc(/C=C3/SC(=S)N(Cc4ccccc4)C3=O)o2)ccc1Cl,0,0,71,0,57
CCOC(=O)c1c(C)[nH]c(C(=O)N/N=C/c2cc([N+](=O)[O-])ccc2O)c1C,0,0,65.1,0,0
O=C1C(C2=C(O)c3ccccc3C2=O)=Nc2ccccc21,0,0,0,0,52
CCN1/C(=C/C=C/c2oc3ccc(-c4ccccc4)cc3[n+]2CC)Oc2ccc(-c3ccccc3)cc21,0,0,0,57.0,0
CCc1cccc(NC(=O)Cn2cc3c(n2)CCCC3)c1,0,0,0,0,0
COc1cc2c(cc1NC(=O)CSc1ccccc1)oc1ccccc12,0,0,0,0,0
COc1ccc(C(C)(O)c2nc(-c3ccccc3OC)cs2)cc1 (configuration not stated),0,0,0,0,-
O=C(NCc1ccco1)c1cc2c(s1)CSC2,-,-,-,-,99.0
O=C(CCN1CCN(c2ccccc2)CC1)N/N=C/c1ccc(O)c(O)c1O,0,0,66.8,0,0
SMILES,FAS-TE inh,STEP block,LMPTP inh,SUMO1-SIM PPI,Scp1 inh
Cc1cccc2c1N(C(=O)CN1C(=O)c3ccccc3C1=O)C(C)(C)c1ssc(=S)c1-2,0,0,0,0,0
Cc1cccc2cc(-c3nc4ccc(C(=O)O)cc4[nH]3)c(=O)oc12,0,0,0,0,58.5
COc1cc(C=NNc2ccc(S(=O)(=O)Nc3ccccc3C(=O)O)cc2[N+](=O)[O-])ccc1O,0,0,0,0,0
NC(=O)c1ccc(NC(=O)c2ccc3c(c2)CCN3S(=O)(=O)c2ccccc2)cc1,0,0,0,0,0
COc1ccc(CCC(=O)Nc2ccc(S(=O)(=O)Nc3nccc(C)n3)cc2)cc1,0,0,0,0,0
Nc1ccc2cc3[nH]c4cc(N)ccc4c3nc2c1,0,0,57.7,0,0
C=CCC[C@H](CCCCC)OC(=O)/C=C/[C@@H](O)[C@H](O)C[C@@H](O)CC=C,0,-,0,0,-
CC(C)OC(=O)/C(C#N)=C/c1cn(Cc2ccccc2)c2ccccc12,0,0,0,0,0
CCCc1cc(=O)[nH]c(SCC(=O)Nc2ccc(Br)cc2Br)n1,0,0,0,0,0
CCn1nnnc1NCc1ccc(N2CCCC2)cc1,0,0,60,0,0
Cc1[nH]ccc(=O)c1Cc1c(Cl)cccc1Cl,0,0,78,0,0
Cc1cccc(CS(=O)(=O)c2nnc([C@H](Cc3ccccc3)NC(=O)OC(C)(C)C)o2)c1,57,0,0,0,0
O=C(CSc1nnc(SCc2ccccc2)s1)N/N=C/c1c[nH]c2ccccc12,0,0,0,75,0
O=C(Nc1cccc(Cl)c1)c1ccccc1NC(=O)C1CCCCC1C(=O)O (configuration not stated),0,0,0,0,0
O=C(OCc1ccccc1Cl)c1cc([N+](=O)[O-])ccc1N1CCOCC1,0,0,0,0,0
CCOC(=O)CCCC(=O)Nc1ncnc2c1C(c1ccccc1)c1c(ccc3ccccc13)O2 (configuration not stated),0,0,0,0,0
Cn1cc([N+](=O)[O-])c(C(=O)Nc2ccc(C(=O)N3CCCCC3)cc2)n1,0,0,0,0,0
Nc1nc2ccc(Cl)cc2cc1C(=O)NCCc1c[nH]c2ccccc12,0,-,0,0,-
CC1=C(C(=O)O)N2C(=O)C(NC(=O)c3ccccc3Cl)C2SC1 (configuration not stated),0,0,0,0,0
O=c1c2ccccc2sn1-c1cc(S(=O)(=O)N2CCOCC2)ccc1N1CCOCC1,0,0,0,0,94
NC(=O)C1CCN(C(=S)c2ccc(-c3ccc(Br)cc3)o2)CC1,0,95.2,0,0,0
CCOP(=O)(c1ccccc1)C(O)c1ccc(Br)cc1 (configuration not stated),0,0,0,0,0
Cc1ccc2c(c1)c(/C=C/c1cc[n+](C)cc1)c(C)n2C,0,0,0,0,54
CC1CCCN(CCCNC(=O)C2CC(=O)N(c3ccc(F)c(Cl)c3)C2)C1 (configuration not stated),0,0,0,42,0
Cc1cc2nc3c(=O)[nH]c(=O)[nH]c3nc2c([N+](=O)[O-])c1N,0,0,0,100.0,72.5
COc1cccc(-n2nnc3c(=O)n(CC(=O)Nc4ccccc4C)cnc32)c1,0,0,0,0,0

# Source: PubChem
